Compounds with a hit are over-represented: about 4.7% of the library has one in this group of screens.
RGS4 inh: human RGS4 inhibition. P49798. B-score at 10 µM. 0.45% of 310,000 active. HEK293 M3R/RGS4 inducible, Fluo-4 calcium flux; stronger effect = higher value; triggered by carbachol at its EC20;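 active = B-score, a plate-corrected calcium signal, over three deviations above library mean, with baseline fluorescence within five deviations of library mean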;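 also: RGS4 expression induced by doxycycline in cells with stable M3 receptor; B-score is computed from the integrated fluorescence ratio over baseline after carbachol; higher B-score means a larger calcium signal and so more RGS4 inhibition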
MrgX1 antagonist: blocks BAM8-22 activation of human MrgX1 receptor; Q96LB2; MRGX1-HEK293 calcium flux, Fluo-4, BAM8-22 antagonism; stronger effect = lower value; B-score at 10 µM; 1.3% of 310,000 active; AID 588676;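 active = calcium-response B-score plate-corrected more than 3 library SD below zero, starting fluorescence within 5 deviations, no agonist response on first addition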;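 also: peak minus trough fluorescence over baseline after final BAM8-22 challenge near maximal dose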
MrgX1 agonist: agonists of human MrgX1 receptor; Q96LB2; B-score at 10 µM; 0.44% of 310,000 active; MrgX1-HEK293 cells, Fluo-4 calcium fluorescence, agonist mode; stronger effect = higher value;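 active = calcium response B-score plate-corrected fluorescence ratio at least 3 library SD, with starting fluorescence B-score inside 5 SD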
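times = overnight plating, then 30 min 37 °C plus 30 min room-temperature dye loading | assay system = stable human MrgX1 HEK293 cell line | input = fifteen thousand cells per well | signal = kinetic calcium dye fluorescence, Fluo-4 NW | dosing = compound delivered in addition one of three | read-out = B-scored fluorescence response ratio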
MrgX1 PAM: human MrgX1 positive allosteric modulation, primary screen | 0.63% of 310,000 active | B-score at 10 µM | MrgX1-HEK293, Fluo-4 calcium flux, FDSS; stronger effect = higher value | Q96LB2 | AID 588675;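 active = plate-corrected calcium response at least 3 library SD above typical, normal starting fluorescence, not activating the receptor alone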;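 also: compound read alongside a low EC10 to EC30 dose of BAM8-22 agonist; peak minus trough fluorescence over baseline measured at the second addition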
RGS4 act: potentiators or activators of RGS4; AID 463111; B-score at 10 µM; 0.92% of 310,000 active; HEK293 M3R/inducible RGS4, carbachol calcium flux Fluo4; stronger effect = lower value;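 active = B-score of the integrated calcium signal more than 4 SD below the library mean, with starting fluorescence not abnormally high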;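 also: negative B-score means reduced calcium response which marks RGS4 activation or potentiation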
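Material: M3R-expressing HEK293 line, RGS4 induced by doxycycline | Schedule: Overnight RGS4 induction, 30 min dye load 37 °C, 20 min compound RT | Measured by: Fluo4 fluorescence kinetic imaging of calcium | Read-out: Integrated calcium ratio converted to B score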
Cl transport mod: modulators of human KCC2 chloride dependent transport; KCC2 cells, thallium flux FluoZin-2 fluorescence; 2.2% of 190,000 active; B-score of Tl+ flux slope (higher = more flux/activation; lower = inhibition) at 10 µM;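 active = thallium flux slope and its plate-corrected score both differing from the plate sample mean at a set confidence after two filtering rounds, in either direction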;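 also: slope of fluorescence scaled to starting intensity during 10 to 20 s after thallium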
Target sequence (Q9H2X9 whole entry, looked up): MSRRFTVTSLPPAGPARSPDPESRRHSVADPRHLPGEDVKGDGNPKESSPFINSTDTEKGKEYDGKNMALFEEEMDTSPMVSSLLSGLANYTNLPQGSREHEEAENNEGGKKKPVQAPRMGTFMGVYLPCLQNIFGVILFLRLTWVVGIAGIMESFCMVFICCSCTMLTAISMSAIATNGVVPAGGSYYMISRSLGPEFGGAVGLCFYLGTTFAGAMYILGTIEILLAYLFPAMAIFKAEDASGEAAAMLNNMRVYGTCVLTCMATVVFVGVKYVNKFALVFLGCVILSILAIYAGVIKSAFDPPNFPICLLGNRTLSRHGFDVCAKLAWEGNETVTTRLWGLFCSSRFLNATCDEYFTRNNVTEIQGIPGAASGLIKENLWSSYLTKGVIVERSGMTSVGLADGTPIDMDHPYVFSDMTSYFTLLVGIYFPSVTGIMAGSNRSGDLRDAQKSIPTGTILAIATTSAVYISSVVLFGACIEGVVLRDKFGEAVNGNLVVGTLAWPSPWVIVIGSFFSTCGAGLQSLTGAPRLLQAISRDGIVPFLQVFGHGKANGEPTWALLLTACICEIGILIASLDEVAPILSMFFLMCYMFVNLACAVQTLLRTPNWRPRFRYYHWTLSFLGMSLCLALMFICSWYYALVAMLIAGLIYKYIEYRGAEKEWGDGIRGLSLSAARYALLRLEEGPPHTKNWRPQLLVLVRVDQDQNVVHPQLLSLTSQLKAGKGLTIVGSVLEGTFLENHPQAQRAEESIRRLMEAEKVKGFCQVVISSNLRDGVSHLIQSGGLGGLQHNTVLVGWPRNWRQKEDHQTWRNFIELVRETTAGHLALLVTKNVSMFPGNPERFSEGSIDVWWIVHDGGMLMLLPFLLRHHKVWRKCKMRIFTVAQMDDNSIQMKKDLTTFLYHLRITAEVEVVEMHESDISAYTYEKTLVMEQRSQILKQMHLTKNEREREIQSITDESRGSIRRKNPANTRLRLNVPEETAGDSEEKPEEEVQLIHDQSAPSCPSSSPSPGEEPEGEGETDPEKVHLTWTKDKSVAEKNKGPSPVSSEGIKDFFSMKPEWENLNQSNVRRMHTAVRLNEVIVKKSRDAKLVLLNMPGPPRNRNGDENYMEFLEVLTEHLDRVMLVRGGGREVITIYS
KCC2 secondary: confirmation of human KCC2 transport modulators | shares compounds with Cl transport mod | HEK293-KCC2, thallium flux, FluoZin2 fluorescence; stronger effect = higher value | normalised thallium flux (F/F0 slope) at 10 µM | 15% of 3,700 active;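 active = thallium flux slope above the same plate's solvent-only control mean plus 3 SD; inconclusive = the two replicate wells disagree; inactive = no significant difference from solvent-only control wells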
KCC2 bumet counter: thallium flux persisting under bumetanide in KCC2 cells, counter-screen secondary assay; shares compounds with Cl transport mod; HEK293-KCC2 + bumetanide/ouabain, thallium flux FluoZin2; stronger effect = higher value; normalized thallium flux at 10 µM; 49% of 3,700 active;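 active = thallium entry rate above the same plate's blocked-transporter control wells by more than 3 SD; inconclusive = the two repeat wells disagree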;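 also: raw slope of fluorescence over initial fluorescence between 10 and 20 s after thallium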
KCC2 secondary2: KCC2 (human) modulation, second secondary assay. normalized thallium flux at 10 µM. AID 1715. HEK293-KCC2, thallium flux FluoZin2 fluorescence; actives lie on both sides; F/F0 rise rate, 10–20 s post-thallium. 23% of 3,700 active. shares compounds with Cl transport mod;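 active = thallium flux slope more than 3 SD above or below the plate's solvent-only control mean, mostly below; inconclusive = the two repeat wells disagreed; inactive = no significant shift from solvent-only controls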;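 also: raw slope with 0.1% DMSO as baseline and bumetanide as block control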
HEK293 Tl flux: acts in parental HEK cells, KCC2 counter-screen; shares compounds with Cl transport mod; HEK293 parental cells, thallium flux FluoZin2, ouabain; baseline-ratio fluorescence slope, 10–20 s after thallium; thallium flux rate (normalised fluorescence) at 10 µM; 46% of 3,700 active; AID 1716;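 active = thallium flux rate significantly above the same plate's solvent-only control wells, beyond their mean plus 3 SD; inconclusive = the two replicate wells gave conflicting results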
KCC2 ouabain: modulates human KCC2 on retest with ouabain; shares compounds with Cl transport mod; AID 1717; raw Tl+ flux slope (below DMSO = inhibition, above = activation) at 10 µM; HEK293-KCC2, thallium flux FluoZin2 fluorescence; bidirectional: low = inhibitor, high = activator; 48% of 3,700 active;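 active = thallium flux slope beyond 3 SD from same-plate DMSO control mean in most replicates, usually higher, sometimes lower; inconclusive = repeat tests gave conflicting results; inactive = no significant difference from controls in most replicates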;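 also: slope of initial-normalized fluorescence between seconds 10 and 20 after thallium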
HEK293 Tl flux2: acts in parental HEK cells, second KCC2 counter-screen. shares compounds with Cl transport mod. HEK293 parental, thallium flux FluoZin-2 fluorescence slope. thallium flux slope at 10 µM. 33% of 3,700 active. AID 1718;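 active = thallium flux slope above the same plate's solvent-control mean plus 3 SD in both duplicate wells; inconclusive = duplicate wells that disagreed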;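 also: run without ouabain in cells lacking the KCC2 cotransporter; slope of fluorescence scaled to its starting value between 10 and 20 s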
Active calls of the source: *; i = inactive; ? = inconclusive; . = not tested or not shown.

SMILES	RGS4 inh	MrgX1 antagonist	MrgX1 agonist	MrgX1 PAM	RGS4 act	Cl transport mod	KCC2 secondary	KCC2 bumet counter	KCC2 secondary2	HEK293 Tl flux	KCC2 ouabain	HEK293 Tl flux2
S=C(NCc1ccco1)Nc1ccc(Br)cc1Cl	i	i	i	i	i	4*	0.017	0.011*	0.031	0.0093*	0.018	?
COc1ccccc1-c1ccc(=O)n(CC(=O)NCc2ccc3c(c2)OCO3)n1	i	i	i	i	i	-3.7*	0.0077	0.0092*	0.032	?	0.016*	0.011
COc1ccc(N(CC(=O)N2CCN(c3cccc(C)c3C)CC2)S(=O)(=O)c2c(C)noc2C)cc1	i	i	i	i	i	.	.	.	.	.	.	.
O=C(c1cc(NC(=O)C23CC4CC(CC(C4)C2)C3)cc(NC(=O)C23CC4CC(CC(C4)C2)C3)c1)N1CCCCC1	i	i	i	i	i	-0.41	.	.	.	.	.	.
CCOC(=O)N1CCN(C(=O)CSc2ccc(-c3ccccc3)nn2)CC1	i	i	i	i	i	-4.2*	0.0095	?	0.028*	0.0071	0.014*	0.011
O=C1NC2(CCCc3ccccc32)C(=O)N1Cc1nnc(-c2ccccc2Br)o1 (configuration not stated)	i	i	i	i	i	-0.52	.	.	.	.	.	.
N#Cc1nc(Cc2cccc3ccccc23)oc1NCCCN1CCOCC1	i	i	i	i	i	-5.6*	?	0.0054	0.03	0.0067	0.014*	0.011*
CCc1ccc(CNC(=O)CCC(=O)n2ncc3cc(C)ccc32)cc1	i	i	i	i	i	.	.	.	.	.	.	.
Cc1ccc(NC(=O)N2CCCC2C(=O)Nc2nnc(C(C)C)s2)cc1 (configuration not stated)	i	i	i	i	i	.	.	.	.	.	.	.
O=C1c2ccccc2C(Nc2ccc(S(=O)(=O)N3CCCCCC3)cc2)N1Cc1ccco1 (configuration not stated)	i	i	i	i	i	-5.5*	0.0088	0.0052	0.033	0.007	0.016*	0.01
O=C(NCc1ccco1)c1ccc2c(c1)OCCO2	i	i	i	i	i	.	.	.	.	.	.	.
CCCC(CCC(=O)NC1CCCCC1)C(=O)O (configuration not stated)	i	i	i	i	i	-0.055	.	.	.	.	.	.
CCC(C)[C@H](NC(=O)c1cc2cc(Cl)ccc2n1C)C(=O)N1CCC[C@H]1C(=O)O (some centres not stated)	i	i	i	i	i	.	.	.	.	.	.	.
O=C(N/N=C/c1ccc2c(c1)OCO2)c1ccc2c(c1)OCO2	i	i	i	i	i	.	.	.	.	.	.	.
COc1ccc(NC(=O)CSc2nc(SC)ns2)cc1	i	i	i	i	i	.	.	.	.	.	.	.
CCOc1ccc2nc(SCC(=O)Nc3ccc4c(c3)OCCO4)[nH]c2c1	i	i	i	i	i	-0.66	.	.	.	.	.	.
COc1ccc(-n2c(C)cc(/C=C3\SC(=S)NC3=O)c2C)cc1	i	i	i	i	i	1.8	.	.	.	.	.	.
CCCn1c(=S)[nH]c2ccccc2c1=O	i	i	i	i	i	79*	?	0.12*	0.091*	0.085*	0.1*	0.088*
CCOc1ccc2nc(SCC(=O)NCc3ccc(OC)cc3)[nH]c2c1	i	i	i	i	i	.	.	.	.	.	.	.
COc1ccc(C)cc1N=Nc1ccc(O)c2ncccc12	i	.	.	.	i	21*	0.0069	0.035*	0.039*	0.021*	0.035*	0.023*
O=c1cc(-c2c(F)c(F)c(F)c(F)c2F)oc2c(F)c(F)c(F)c(F)c12	i	i	i	i	i	-2.7*	0.0068	?	0.031	0.0078	0.02	0.011
O=C(NCCc1ccccc1)C(c1cccs1)N(C(=O)c1csnn1)C1CC1 (configuration not stated)	i	i	i	i	i	.	.	.	.	.	.	.
O=C(Nc1cccc(C(F)(F)F)c1)Oc1ccc(Cl)c2cccnc12	i	i	i	i	i	14*	0.016	0.022*	0.031	0.014*	0.021*	0.016*
COc1ccc(C(=O)CSC2=C(C#N)C3(CCCCC3)C(C#N)=C(N)N2)cc1	i	i	i	i	i	-2.9	0.0073	0.0052	0.034	0.0064*	0.016*	0.011
COc1ccccc1C1c2[nH]c3ccccc3c2CCN1Cc1ccc(NC(C)=O)s1 (configuration not stated)	i	i	i	i	i	-0.7	.	.	.	.	.	.
SMILES	RGS4 inh	MrgX1 antagonist	MrgX1 agonist	MrgX1 PAM	RGS4 act	Cl transport mod	KCC2 secondary	KCC2 bumet counter	KCC2 secondary2	HEK293 Tl flux	KCC2 ouabain	HEK293 Tl flux2
CC(=O)Nc1ccc(C(=O)N2CCCC2)cc1	i	i	i	i	i	-4.5*	0.0061	0.0047	0.03	0.0081	0.019	0.011
CCN(CC(=O)NCc1ccc(F)cc1)C(=O)/C=C/c1cc(OC)ccc1OC	i	.	.	.	i	.	.	.	.	.	.	.
CC(C)CC(COCc1ccc(F)cc1)N1CCN(C(=O)c2cccc(C(F)(F)F)c2)CCC1=O (configuration not stated)	i	i	i	i	i	-1.7	.	.	.	.	.	.
Cc1ccc(-n2ncc3c2CC(C)(C)CC3NC(=O)CCc2c(C)noc2C)cc1 (configuration not stated)	i	i	i	i	i	.	.	.	.	.	.	.
Cc1nn(-c2ccc(F)cc2)c(C)c1NS(=O)(=O)c1ccc2ccccc2c1	i	i	i	i	i	-7.2*	0.0053	?	0.022*	0.007	?	0.011
FC(F)Sc1nc2ccccc2[nH]1	i	i	i	i	i	50*	0.026*	0.11*	0.048*	0.05*	0.051*	0.024*
CCOC(=O)c1sc(-c2ccc(Cl)cc2)nc1O	i	i	i	i	i	15*	0.0096	0.022*	0.032	0.011*	0.024	?
